Source: ChEMBL document CHEMBL2062417, “Biotinylated quercetin as an intrinsic photoaffinity proteomics probe for the identification of quercetin target proteins” (Bioorg Med Chem, 2011)
Calls of active or inactive are those of the source.

How the values were obtained:
[1] = molecular target: Casein kinase II subunit alpha (Homo sapiens) (UniProt P68400); assay: Binding affinity to CK2alpha at 150 uM followed by UV irradiation for 30 mins with Wood's glass filtered medium pressure mercury arc light by SDS-PAGE based pull down assay
In short: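 CK2 (17.5–70 nM) was mixed with 150 μM BioQ in 400 μL 10 mM PBS pH 7.2 with protease inhibitors, with or without 10 mM MgCl2 and 2 μM ATP. Samples were irradiated 30 min on ice (320–400 nm, peak 365 nm) or left unirradiated. Capture was on streptavidin agarose for 1 h, with washes in lysis buffer or 2% SDS Tris buffer, then boiling, SDS-PAGE and silver staining.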

[2] = molecular target: RuvB-like 2 (Homo sapiens) (UniProt Q9Y230); assay: Binding affinity to RUVBL2 in human Jurkat cells at 150 uM followed by UV irradiation for 30 mins with Wood's glass filtered medium pressure mercury arc light prior to cell lysis measured after denaturing wash by SDS-PAGE based pull down assay
In short: (§1)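 Jurkat cells were grown in RPMI with 10% FBS (about 15×10^6 cells) and treated 2 h with 150 μM BioQ in 3% aqueous DMSO. They were heat-shocked at 43 °C for 30 min, recovered 1 h at 37 °C, and UV-irradiated (320–400 nm, peak 365 nm, 30 min, 4 °C) before or after sonication lysis. Streptavidin-agarose capture ran 1 h. Beads were washed ≥3× with lysis buffer or 2% SDS Tris pH 7.4, boiled, run on 12% SDS-PAGE and silver-stained.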

[3] = molecular target: T1, Ubiquitin-like modifier-activating enzyme 1 (Homo sapiens) (UniProt P22314); assay: Binding affinity to UBA1 in human Jurkat cells at 150 uM followed by UV irradiation for 30 mins with Wood's glass filtered medium pressure mercury arc light after cell lysis measured after denaturing wash by SDS-PAGE based pull down assay; in short: as §1
T1 sequence (whole entry): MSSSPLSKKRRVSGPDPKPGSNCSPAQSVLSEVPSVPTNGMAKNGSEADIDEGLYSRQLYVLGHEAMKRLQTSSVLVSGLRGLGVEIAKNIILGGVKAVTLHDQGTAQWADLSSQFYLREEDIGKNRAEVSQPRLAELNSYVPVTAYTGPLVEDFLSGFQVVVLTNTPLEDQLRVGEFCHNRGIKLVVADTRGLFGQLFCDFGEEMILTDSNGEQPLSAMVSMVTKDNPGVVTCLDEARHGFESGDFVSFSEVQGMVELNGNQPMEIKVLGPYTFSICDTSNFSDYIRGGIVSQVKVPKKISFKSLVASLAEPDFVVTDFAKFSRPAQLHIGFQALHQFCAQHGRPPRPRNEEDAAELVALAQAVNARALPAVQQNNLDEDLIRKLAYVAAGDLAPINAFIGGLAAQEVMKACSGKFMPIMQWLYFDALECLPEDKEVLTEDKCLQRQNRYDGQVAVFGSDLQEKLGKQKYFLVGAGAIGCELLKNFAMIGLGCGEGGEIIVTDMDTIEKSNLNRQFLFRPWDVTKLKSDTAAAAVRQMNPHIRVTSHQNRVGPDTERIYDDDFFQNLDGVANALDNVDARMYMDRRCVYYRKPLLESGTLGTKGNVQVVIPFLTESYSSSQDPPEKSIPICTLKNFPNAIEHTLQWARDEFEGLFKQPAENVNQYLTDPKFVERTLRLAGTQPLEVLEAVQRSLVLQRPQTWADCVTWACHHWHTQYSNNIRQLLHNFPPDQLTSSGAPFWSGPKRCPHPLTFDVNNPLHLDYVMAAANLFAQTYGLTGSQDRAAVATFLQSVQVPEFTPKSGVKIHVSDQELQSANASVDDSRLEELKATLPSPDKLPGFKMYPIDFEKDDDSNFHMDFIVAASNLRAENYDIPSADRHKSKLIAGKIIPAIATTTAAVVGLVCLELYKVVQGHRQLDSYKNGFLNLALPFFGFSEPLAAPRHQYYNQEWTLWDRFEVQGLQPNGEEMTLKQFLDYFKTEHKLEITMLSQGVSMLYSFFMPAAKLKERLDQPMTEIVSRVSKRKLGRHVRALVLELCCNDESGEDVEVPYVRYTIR

[4] = molecular target: ATP synthase F(1) complex subunit beta, mitochondrial (Homo sapiens) (UniProt P06576); assay: Binding affinity to ATP5B in human Jurkat cells at 150 uM followed by UV irradiation for 30 mins with Wood's glass filtered medium pressure mercury arc light prior to cell lysis measured after denaturing wash by LC-MS/MS based pull down assay
In short: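 Silver-stained bands from cells irradiated before lysis were excised, destained, reduced with 10 mM DTT, alkylated with 50 mM iodoacetamide and digested with trypsin overnight. Peptides were extracted in 1% TFA/50% acetonitrile. Nano-C18 LC used a 2–50% acetonitrile gradient with 0.1% formic acid over 50 min at 260 nL/min, followed by MS/MS identification.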

Measured: Activity

Chain of RuvB-like 2 (Homo sapiens) (Q9Y230 whole entry): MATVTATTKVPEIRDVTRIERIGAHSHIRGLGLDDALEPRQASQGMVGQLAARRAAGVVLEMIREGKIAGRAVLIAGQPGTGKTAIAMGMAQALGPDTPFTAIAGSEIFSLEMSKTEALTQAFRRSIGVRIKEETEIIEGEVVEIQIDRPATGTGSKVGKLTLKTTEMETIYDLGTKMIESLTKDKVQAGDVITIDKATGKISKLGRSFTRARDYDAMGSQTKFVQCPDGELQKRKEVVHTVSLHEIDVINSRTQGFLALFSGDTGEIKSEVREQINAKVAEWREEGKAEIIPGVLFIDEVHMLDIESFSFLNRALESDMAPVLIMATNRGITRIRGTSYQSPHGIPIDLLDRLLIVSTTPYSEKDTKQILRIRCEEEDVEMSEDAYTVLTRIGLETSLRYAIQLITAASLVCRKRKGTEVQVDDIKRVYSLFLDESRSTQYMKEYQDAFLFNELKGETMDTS
Chain of Casein kinase II subunit alpha (Homo sapiens) (P68400 whole entry, looked up): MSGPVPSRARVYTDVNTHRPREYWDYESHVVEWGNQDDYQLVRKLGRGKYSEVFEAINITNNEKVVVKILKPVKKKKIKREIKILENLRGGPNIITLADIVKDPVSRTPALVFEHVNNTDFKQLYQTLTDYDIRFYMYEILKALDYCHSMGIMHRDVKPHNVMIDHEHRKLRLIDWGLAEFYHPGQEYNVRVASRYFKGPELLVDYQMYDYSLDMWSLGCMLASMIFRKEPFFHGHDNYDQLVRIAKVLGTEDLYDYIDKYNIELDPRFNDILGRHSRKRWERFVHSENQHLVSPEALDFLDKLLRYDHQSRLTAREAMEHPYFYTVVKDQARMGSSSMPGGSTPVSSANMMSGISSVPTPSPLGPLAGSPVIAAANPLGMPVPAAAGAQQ
Chain of ATP synthase F(1) complex subunit beta, mitochondrial (Homo sapiens) (P06576 whole entry, one chain of several): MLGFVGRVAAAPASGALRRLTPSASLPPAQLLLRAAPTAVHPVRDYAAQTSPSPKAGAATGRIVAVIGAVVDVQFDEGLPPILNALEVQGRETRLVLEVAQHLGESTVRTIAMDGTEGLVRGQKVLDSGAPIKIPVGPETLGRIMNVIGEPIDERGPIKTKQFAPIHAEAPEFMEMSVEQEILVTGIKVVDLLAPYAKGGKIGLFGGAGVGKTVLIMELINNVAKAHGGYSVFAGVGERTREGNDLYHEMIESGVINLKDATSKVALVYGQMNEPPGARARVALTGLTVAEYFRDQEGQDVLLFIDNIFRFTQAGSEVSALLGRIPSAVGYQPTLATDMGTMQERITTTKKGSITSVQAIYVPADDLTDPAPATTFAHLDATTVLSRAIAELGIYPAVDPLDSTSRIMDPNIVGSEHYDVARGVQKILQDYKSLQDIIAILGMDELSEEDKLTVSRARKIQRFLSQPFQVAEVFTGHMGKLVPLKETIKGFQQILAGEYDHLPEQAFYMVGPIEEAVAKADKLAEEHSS

O=C(CCCC[C@@H]1SC[C@@H]2NC(=O)N[C@@H]21)NCCOCCOCCNC(=O)COc1cc(O)c2c(=O)c(O)c(-c3ccc(O)c(O)c3)oc2c1
active: all assays above
